# Measurements published in ChEMBL document CHEMBL1137344, “Flavonoid dimers as bivalent modulators for P-glycoprotein-based multidrug resistance: synthetic apigenin homodimers linked with defined-length poly(ethylene glycol) spacers increase drug retention and enhance chemosensitivity in resistant cancer cells” (J Med Chem, 2006).
# The source made the active and inactive calls. The calls are words filed in the database; no cut-off is given here.
# Columns and labels:
# [1] = test system: MDA-MB-435; test: Reversal of paclitaxel resistance in multidrug resistant MDA435/LCC6 cells by MTS assay; format: functional, cell-based; conditions: Homo sapiens
# Method in brief: (§1)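 Resistant MDA435/LCC6 cells, 4-day MTS assay of paclitaxel or vinblastine dose-response with dimers at 5 µM or monomers at 10 µM. Verapamil 5 µM as positive control, DMSO 0.05% as solvent control. IC50 from curves, triplicate, some repeated three times and averaged.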
# [2] = test system: MDA-MB-435; test: Effect on P-gp-mediated drug efflux in multidrug resistant MDA435/LCC6 cells assessed as intracellular DOX accumulation at 0 to 10 uM; format: functional, Homo sapiens
# Method in brief: (§2)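 Resistant MDA435/LCC6 cells grown to confluence, preincubated 30 min at 37 °C in fresh DMEM with modulator (0–20 µM), then DOX added (final 20 µM) for 2 h at 37 °C. Cells trypsinized, washed in cold PBS, lysed in 0.3 N HCl/50% ethanol, sonicated, centrifuged. Supernatant fluorescence read at ex 470/em 585 nm. Mean ± SD of three independent experiments.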
# [3] = target: T1, ATP-dependent translocase ABCB1 (Homo sapiens, UniProt P08183); test: Increase in VP-induced ATPase activity in human P-gp membrane measured as fold over the basal level in presence of 5 mM MgATP at 100 uM; format: functional, cell membranes
# T1 sequence (P08183 whole entry): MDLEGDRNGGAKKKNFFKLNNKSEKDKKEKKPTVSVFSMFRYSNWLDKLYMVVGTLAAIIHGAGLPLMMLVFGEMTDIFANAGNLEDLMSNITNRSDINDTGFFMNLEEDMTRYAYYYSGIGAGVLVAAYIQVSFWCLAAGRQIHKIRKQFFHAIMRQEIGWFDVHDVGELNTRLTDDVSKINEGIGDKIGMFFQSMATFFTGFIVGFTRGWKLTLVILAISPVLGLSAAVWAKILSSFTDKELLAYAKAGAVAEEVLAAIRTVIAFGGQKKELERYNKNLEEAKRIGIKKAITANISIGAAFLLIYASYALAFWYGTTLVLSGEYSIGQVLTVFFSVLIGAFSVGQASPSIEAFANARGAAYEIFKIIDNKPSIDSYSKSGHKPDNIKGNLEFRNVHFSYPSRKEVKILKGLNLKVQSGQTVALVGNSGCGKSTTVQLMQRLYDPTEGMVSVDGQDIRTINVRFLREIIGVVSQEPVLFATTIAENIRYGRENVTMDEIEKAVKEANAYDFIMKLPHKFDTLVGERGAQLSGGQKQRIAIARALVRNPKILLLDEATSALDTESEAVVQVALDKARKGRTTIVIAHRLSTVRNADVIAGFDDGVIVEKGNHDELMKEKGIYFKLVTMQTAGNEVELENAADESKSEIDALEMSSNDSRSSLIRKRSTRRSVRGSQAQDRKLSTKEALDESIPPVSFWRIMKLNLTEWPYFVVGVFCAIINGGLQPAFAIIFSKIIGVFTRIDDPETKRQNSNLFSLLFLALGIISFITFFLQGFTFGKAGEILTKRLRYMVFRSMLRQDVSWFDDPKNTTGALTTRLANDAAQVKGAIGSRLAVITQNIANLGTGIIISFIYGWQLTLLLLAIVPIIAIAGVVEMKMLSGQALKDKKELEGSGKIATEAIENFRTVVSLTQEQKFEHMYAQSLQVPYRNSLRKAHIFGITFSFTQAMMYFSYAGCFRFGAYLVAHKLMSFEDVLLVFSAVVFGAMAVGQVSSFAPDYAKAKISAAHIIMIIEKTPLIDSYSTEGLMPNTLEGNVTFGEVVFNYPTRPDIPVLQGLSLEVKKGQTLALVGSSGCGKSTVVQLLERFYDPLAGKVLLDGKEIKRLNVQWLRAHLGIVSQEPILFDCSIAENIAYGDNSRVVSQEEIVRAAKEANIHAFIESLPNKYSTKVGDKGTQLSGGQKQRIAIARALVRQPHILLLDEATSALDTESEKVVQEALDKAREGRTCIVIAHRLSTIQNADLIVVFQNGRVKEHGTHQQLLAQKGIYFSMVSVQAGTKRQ
# Method in brief: (§3)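 Human P-gp membrane (25 µg) incubated at 37 °C with compound (100 µM), verapamil (100 µM), both, Na3VO4 (100 µM) or 0.1% DMSO. Reaction started with 5 mM MgATP, run 40 min at 37 °C. Remaining ATP detected by luciferase luminescence after 20 min at room temperature. Activity is the luminescence drop versus vanadate-treated samples.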
# [4] = test system: MDA-MB-435; test: Reversal of mitoxantrone resistance in multidrug resistant LCC6 cells by MTS assay; format: functional, cell-based; conditions: Homo sapiens
# Method in brief: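 MDA435/LCC6 MDR cells in DMEM with 10% FBS, 2000 cells/well, allowed to attach for 24 h. Anticancer drug was added in serial concentrations with or without modulator (dimers 5 µM, monomers 10 µM; 0.05% DMSO solvent control), then grown for 4 days at 37 °C, 5% CO2. MTS/PMS was added for 2 h and A490 read. Survival was taken relative to DMSO controls; IC60 for DOX, IC50 for the others; triplicate.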
# [5] = target: T1, ATP-dependent translocase ABCB1; test: Increase in ATPase activity in human P-gp membrane measured as fold over the basal level in presence of 5 mM MgATP at 100 uM; format: functional, cell membranes; method in brief: as §3
# [6] = test system: MDA-MB-435; test: Reversal potency of vinblastine resistance in multidrug resistant MDA435/LCC6 cells by MTS assay; format: functional; conditions: Homo sapiens, in the assay text read “doxorubicin” for “vinblastine”
# [7] = test system: MDA-MB-435; test: Reversal of cisplatin resistance in multidrug resistant MDA435/LCC6 cells by MTS assay; format: functional, cell-based; conditions: Homo sapiens
# [8] = test system: P388/ADR; test: Reversal of DOX resistance in P388 ADR cells by MTS assay at 5 uM; format: functional, cell-based; conditions: Mus musculus
# Method in brief: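 P388/ADR cells: 3-day MTS assay of DOX dose-response with modulator at 5 µM, or 10 µM for monomers. Verapamil 5 µM and 0.05% DMSO as controls. IC50 from curves, triplicate points, mean ± SD of three independent experiments.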
# [9] = test system: P388/ADR; test: Reversal potency of DOX resistance in P388 ADR cells by MTS assay; format: functional, cell-based; conditions: Mus musculus
# Method in brief: (§4)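 P388/ADR cells: DOX or daunorubicin IC50 by 3-day MTS assay (A490) with modulator at 0–10 µM. Concentration dependence of IC50 used to gauge reversal potency. Typical experiment in triplicate.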
# [10] = test system: P388/ADR; test: Effect on P-gp-mediated drug efflux in adriamycin drug resistant P388 cells assessed as DOX accumulation after 30 mins; conditions: Mus musculus
# [11] = test system: P388/ADR; test: Reversal of daunorubicin resistance in P388 ADR cells by MTS assay at 5 uM; format: functional, cell-based; conditions: Mus musculus
# Method in brief: (§5)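 P388/ADR cells in RPMI 1640 with 10% FBS and penicillin/streptomycin, 5000 cells/well. Serial drug concentrations were given with or without modulator (dimers 5 µM, monomers 10 µM; 0.05% DMSO control) and cells grown for 3 days at 37 °C. Read-out was MTS/PMS for 2 h, then A490. IC50 was taken from dose-response curves relative to solvent control; triplicate wells.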
# [12] = test system: P388/ADR; test: Reversal of mitoxantrone resistance in adriamycin resistant P388 cells by MTS assay; format: functional, cell-based; conditions: Mus musculus; method in brief: as §5
# [13] = test system: MDA-MB-435; test: Reversal of vinblastine resistance in multidrug resistant MDA435/LCC6 cells by MTS assay; format: functional, cell-based; conditions: Homo sapiens; method in brief: as §1
# [14] = test system: P388; test: Effect on P-gp-mediated drug efflux in P388 cells assessed as DOX accumulation after 30 mins; conditions: Mus musculus
# [15] = test system: MDA-MB-435; test: Effect on P-gp-mediated drug efflux in multidrug resistant MDA435/LCC6 cells assessed as relative fold in intracellular DOX accumulation at 10 uM; format: functional, Homo sapiens; method in brief: as §2
# [16] = test system: P388/ADR; test: Reversal potency of daunorubicin resistance in P388 ADR cells by MTS assay; format: functional, cell-based; conditions: Mus musculus; method in brief: as §4
# [17] = test system: MDA-MB-435; test: Cytotoxicity against MDA435/LCC6 cells at 5 uM; format: functional, cell-based; conditions: Homo sapiens
# [18] = test system: MDA-MB-435; test: Effect on P-gp-mediated drug efflux in MDA435/LCC6 cells assessed as intracellular DOX accumulation; format: functional, cell-based; conditions: Homo sapiens
# Method in brief: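 Confluent MDA435/LCC6 parent and MDR cells were preincubated with modulator in fresh DMEM for 30 min at 37 °C (range 0–20 µM; 0.05% DMSO control). DOX at 20 µM final was added for 2 h at 37 °C. Cells were trypsinised, washed three times in cold PBS, lysed in 0.3 N HCl/50% ethanol, sonicated and centrifuged. Supernatant DOX fluorescence was read (ex 470, em 585 nm); three independent experiments.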
# [19] = target: T1, ATP-dependent translocase ABCB1; test: Inhibition of VP-induced ATPase activity in human P-gp membrane in presence of verapamil; format: functional, cell membranes; set-up: scale not given: the % may be the effect or the level left
# [20] = test system: P388; test: Relative fold, IC50 in absence to presence of verapamil in multidrug resistant P388 cells; format: functional, Mus musculus
# Method in brief: (§6)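 P388/ADR cells seeded 5000/well in RPMI 1640 with 10% FBS, given drug concentration series with or without 5 µM modulator for 3 days. MTS/PMS added for 2 h at 37 °C, absorbance at 490 nm. IC50 from dose-response curves versus 0.05% DMSO controls. RF = IC50 without modulator / IC50 with modulator.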
# [21] = test system: P388; test: Relative fold, IC50 in absence to presence of 1,13-bis[4'-((5,7-dihydroxy)-4H-chromen-4-on-2-yl)phenyl]-1,4,7,10,13-pentaoxatridecane in multidrug resistant P388 cells; format: functional, Mus musculus; method in brief: as §6
# [22] = test system: P388/ADR; test: Antiproliferative activity against adriamycin resistant P388 cells in presence of 5 uM verapamil by ELISA; format: functional, cell-based; conditions: Mus musculus; method in brief: as §6
# [23] = test system: MDA-MB-435; test: Antiproliferative activity against MDA435/LCC6 cells by ELISA; format: functional, cell-based; conditions: Homo sapiens
# [24] = test system: MDA-MB-435; test: Antiproliferative activity against multidrug resistant MDA435/LCC6 cells in presence of 5 uM 1,13-bis[4'-((5,7-dihydroxy)-4H-chromen-4-on-2-yl)phenyl]-1,4,7,10,13-pentaoxatridecane by ELISA; format: functional, cell-based; conditions: Homo sapiens
# Method in brief: (§7)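 Resistant breast cells seeded 2000/well, allowed 24 h attachment, then exposed to anticancer-drug concentration series with or without 5 µM modulator for 4 days. MTS/PMS read at 490 nm after 2 h. IC50 from dose-response curves relative to 0.05% DMSO controls. RF = IC50 without modulator divided by IC50 with modulator.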
# [25] = test system: MDA-MB-435; test: Antiproliferative activity against multidrug resistant MDA435/LCC6 cells by ELISA; format: functional, cell-based; conditions: Homo sapiens
# Method in brief: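 MTS/PMS proliferation assay: cells seeded 2000/well, drugs added after 24 h attachment, growth 4 days in DMEM with 10% FBS at 37 °C, 5% CO2. MTS/PMS added for 2 h, absorbance read at 490 nm. Survival is taken relative to DMSO (0.05%) controls. IC50 is read from dose-response curves, at least triplicate, repeated twice.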
# [26] = test system: MDA-MB-435; test: Relative fold, IC50 in absence to presence of 1,13-bis[4'-((5,7-dihydroxy)-4H-chromen-4-on-2-yl)phenyl]-1,4,7,10,13-pentaoxatridecane in multidrug resistant MDA435/LCC6 cells; format: functional, Homo sapiens; method in brief: as §7
# [27] = test system: P388; test: Antiproliferative activity against P388 cells by ELISA; format: functional, cell-based; conditions: Mus musculus
# Method in brief: (§8)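 MTS/PMS proliferation assay: cells seeded 5000/well in RPMI 1640 with 10% FBS and penicillin/streptomycin at 37 °C, 5% CO2. Drug series added and cells grown 3 days. MTS/PMS added for 2 h at 37 °C, absorbance read at 490 nm. Survival relative to DMSO (0.05%) controls; IC50 from dose-response curves, at least triplicate.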
# [28] = test system: P388/ADR; test: Antiproliferative activity against adriamycin resistant P388 cells in presence of 5 uM 1,13-bis[4'-((5,7-dihydroxy)-4H-chromen-4-on-2-yl)phenyl]-1,4,7,10,13-pentaoxatridecane by ELISA; format: functional, cell-based; conditions: Mus musculus; method in brief: as §6
# [29] = test system: P388/ADR; test: Antiproliferative activity against adriamycin resistant P388 cells by ELISA; format: functional, cell-based; conditions: Mus musculus; method in brief: as §8
smiles,measurement,setting,value
O=c1cc(-c2ccc(OCCOCCOCCOCCOc3ccc(-c4cc(=O)c5c(O)cc(O)cc5o4)cc3)cc2)oc2cc(O)cc(O)c12,EC50,[1],900 nM
same,IC50,[1],4.4 nM
same,Activity,[2],17%
same,Activity,[3],7.4
same,Activity,[4],inactive
same,Activity,[5],3.3
same,IC60,[6],0.73 µM
same,Activity,[7],inactive
same,IC50,[8],150 nM
same,IC50,[9],150 nM
same,Activity,[10],Dose-dependent effect
same,IC50,[11],100 nM
same,Activity,[12],inactive
same,Activity,[13],Dose-dependent effect
same,IC50,[13],0.36 nM
same,Activity,[14],inactive
same,Activity,[15],5.8
same,IC50,[16],100 nM
same,Activity,[17],inactive
same,Activity,[18],inactive
same,Activity,[19],17%
COc1cccc2c1C(=O)c1c(O)c3c(c(O)c1C2=O)C[C@@](O)(C(C)=O)C[C@@H]3O[C@H]1C[C@H](N)[C@H](O)[C@H](C)O1 [DAUNORUBICIN],Ratio IC50,[20],53
same,Ratio IC50,[21],20
same,IC50,[22],40 nM
same,IC50,[23],79 nM
same,IC50,[24],129 nM
same,IC50,[25],977 nM
same,Ratio IC50,[26],7.6
same,IC50,[27],25 nM
same,IC50,[28],106 nM
same,IC50,[29],2110 nM
